CAL PDZ FP-1 = inhibitors of human CAL PDZ peptide binding | Q9HD26 | purified CAL PDZ, TMR-peptide fluorescence polarization, 1 h | inhibition, % at 20 µM | 0.02% of 330,000 active | AID 504414;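 active means highest replicate inhibition of at least 40%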;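 further: plate controls were DMSO neutral control wells for no effect and unlabeled competitor peptide control wells for full effect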
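material = purified tagged CAL PDZ domain construct (CerCALP) | compound dosing = 20 µM, one dose | times = 1 h at RT | measured by = fluorescence polarization from S- and P-plane intensities, G-factor corrected | read-out = inhibition from polarization loss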
CAL PDZ FP-2 = CAL PDZ (human) peptide binding inhibition | purified CAL PDZ, TMR-peptide fluorescence polarization, 1 h | 0.92% of 300,000 active | inhibition, % at 24.9 µM;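 active means mean inhibition of at least 30% with at least half of replicates also reaching 30%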;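 further: 0% = DMSO neutral control and 100% = excess unlabeled competitor peptide PRC23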
DYRK1A inh = Dyrk1A (rat) kinase inhibition; inhibition, % at 12.5 µM; AID 504441; ADP-Glo luminescence, NFATc1 peptide; Q63470; 0.43% of 310,000 active; in the data active means inhibition above about 50%;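 further: plate controls were vehicle with enzyme for no effect and no enzyme for full effect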
ARNT TACC3 PPI = ARNT/TACC3 interaction disruption. inhibition, % at 9.99 µM. AlphaScreen His-ARNT PAS-B/GST-TACC3 binding, luminescence; TACC3 fragment carries E629A point mutation. Q9Y6A5. 0.66% of 390,000 active;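 active means mean inhibition of replicates at least 50% and at least half of replicates each reaching 50%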;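 further: 0% = complete ARNT plus TACC3 wells and 100% = ARNT alone without TACC3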
An asterisk follows results filed as active; x = no result shown; + = active, no number. Only some compounds are listed: those with a hit (about 1.4% of all), similar ones and a draw of the others.

SMILES	CAL PDZ FP-1	CAL PDZ FP-2	DYRK1A inh	ARNT TACC3 PPI
COc1ccc(CN(C)C[C@@H]2Oc3c(NS(=O)(=O)c4ccc(C)cc4)cccc3C(=O)N([C@H](C)CO)C[C@@H]2C)cc1	x	x	x	5.9
O=C(C[C@@H]1C[C@H]2c3cc(NC(=O)CC4CC4)ccc3O[C@H]2[C@@H](CO)O1)NCCc1ccccc1	x	x	x	-4.8
COc1ccc(Oc2ccc(/C=C/C(=O)c3ccc(O)cc3)cc2[N+](=O)[O-])cc1	0.2	61.0*	1.0	20.2
COc1ccccc1S(=O)(=O)N1CC[C@@H]2[C@@H](CO)Nc3ccc(-c4cccc(C#N)c4)cc3[C@@H]21	x	x	x	8.6
COc1cc2c(cc1OC)C(c1ccc(Br)cc1)CC(=O)N2 (configuration not stated)	x	62.3*	-4.1	3.2
C[C@@H]1CCCCO[C@@H](CN(C)C(=O)Nc2ccccc2)[C@H](C)CN([C@H](C)CO)C(=O)c2cc(NC(=O)CCCN(C)C)ccc2O1	x	x	x	-2.3
CC(C)NC(=O)N(C)C[C@@H]1Oc2ccc(NC(=O)Nc3ccc(C(F)(F)F)cc3)cc2C(=O)N([C@H](C)CO)C[C@@H]1C	x	x	x	1.3
COc1ccc(NC(=O)Nc2ccc3c(c2)CC(=O)N([C@H](C)CO)C[C@@H](C)[C@@H](CN(C)C(=O)Nc2ccc(OC)cc2)O3)cc1	x	x	x	4.4
COc1ccc(NC(=O)N[C@@H]2CC[C@@H](CCn3cc(-c4ccccn4)nn3)O[C@@H]2CO)cc1	x	x	x	47.8*
COc1ccc(OCC(=O)N/N=C/c2cccc3cccnc23)cc1	-1.9	x	x	76.9*
CCOc1ccc(NC(=O)c2ccc(N3CC4CC(C3)c3cccc(=O)n3C4)c(NC(=O)c3ccncc3)c2)cc1 (configuration not stated)	-4.0	1.8	-2.1	7.5
O=c1c2c(-c3ccc([N+](=O)[O-])cc3)ccnc2[nH]n1-c1ccccc1	x	0.2	4.8	-5.5
O=C(OCc1ccccc1)N1CCC2CC1c1cc(-c3ccccc3)ccc12 (configuration not stated)	-0.5	52.6*	1.2	-2.4
Cc1ccnc2c1ccc1c(C)ccnc12	-2.6	-2.4	x	69.6*
Cc1nc2ccc(C(=O)N/N=C/c3ccccc3O)cc2[nH]1	-3.0	-4.5	-4.7	93.3*
CC(=O)N(C)C[C@H]1Oc2cc(-c3cccnc3)ccc2S(=O)(=O)N([C@@H](C)CO)C[C@H]1C	x	x	x	-15.0
CC1CCN(CCCn2c(=S)[nH]c3c(sc4ccc([N+](=O)[O-])cc43)c2=O)CC1	0.8	-3.3	1.4	1.4
NNC(=O)c1ccc(CSc2cccc3cccnc23)cc1	-1.8	-2.0	x	-3.1
Cc1ccc(NC(=S)NC2CCN(Cc3ccccc3)CC2)cc1C	-0.8	46.9*	9.8	6.9
C[C@H](CO)N1C[C@H](C)[C@H](CN(C)C)Oc2ccc(NC(=O)Cn3cnnn3)cc2CC1=O	x	x	x	0.9
COCCNC(=O)c1ccc(S(=O)(=O)N2CCCc3ccccc32)cc1	0.4	59.0*	-3.5	x
Nc1nc(Sc2ccc([N+](=O)[O-])c3nonc23)c2[nH]cnc2n1	0.1	-6.1	15.2	21.5*
Cc1ccccc1NC(=O)CN1C(=O)CSc2ccccc21	0.3	37.9*	-2.8	-8.8
CCc1ccc(OCC(=O)N2CCc3ccccc32)cc1	-0.8	37.8*	2.5	-2.2
CC(C)c1cn(CC[C@@H]2CC[C@H](NS(=O)(=O)Cc3ccccc3)[C@@H](CO)O2)nn1	x	x	x	-32.1
SMILES	CAL PDZ FP-1	CAL PDZ FP-2	DYRK1A inh	ARNT TACC3 PPI
Nc1cccc(NC(=O)c2ccco2)c1	x	-2.6	-0.1	-5.3
C[C@@H](O)C#Cc1cnc2c(c1)C(=O)N([C@@H](C)CO)C[C@H](C)[C@H](CN(C)C(=O)c1ccncc1)O2	x	x	x	-3.1
Cc1cc(SCc2cccc(Cl)c2)nc(=O)[nH]1	-1.7	54.9*	2.3	2.5
CCC(=O)N[C@@H]1C=C[C@@H](CC(=O)NCc2ccc(OC)cc2)O[C@H]1CO	x	x	x	-33.2
Cc1nnc(Nc2ccccn2)c2ccccc12	0.7	-0.6	7.2	33.4*
COc1cc(Br)c(C(=O)c2nccc3cc(OC)c(OC)cc23)cc1OC	71.1*	-2.5	19.4	10.2
C/C=C/c1ccc([C@H]2[C@@H](CO)N(C(=O)CC)[C@H]2CNC(=O)CC)cc1	x	x	x	-5.2
Cc1ccccc1C(=O)NC(CC(C)C)C(=O)N1CCN(c2ccccc2)CC1 (configuration not stated)	-0.6	34.5*	-3.9	3.7
O=[N+]([O-])c1ccc2nc(-c3ccncc3)[nH]c2c1	-2.2	+	20.4	0.8
C[C@H](O)C#Cc1cnc2c(c1)C(=O)N([C@@H](C)CO)C[C@@H](C)[C@H](CN(C)C(=O)c1ccccc1F)O2	x	x	x	-1.8
COCCn1c(-c2ccc(OC)cc2)cnc1N	-2.0	15.1	0.7	45.3*
COc1ccc(Nc2nc(-c3c(C)nc4ncccn34)cs2)cc1	3.6	-1.0	16.2	46.1*
Cc1cccc(S(=O)(=O)N2C[C@H]3[C@@H](c4ccccc42)[C@@H](CO)N3Cc2cccnc2)c1	x	x	x	-3.6
CC(C)NC(=O)N(C)C[C@@H]1OCCCC[C@@H](C)Oc2ccc(NC(=O)Cc3ccccc3)cc2C(=O)N([C@H](C)CO)C[C@@H]1C	x	x	x	-11.1
COc1ccc(OC)c(S(=O)(=O)NCCS(=O)(=O)N2CCN(c3ccccc3)CC2)c1	-0.9	34.8*	0.0	4.0
Oc1ccc(N=Nc2ccccc2-c2nn[nH]n2)c(O)c1	-0.5	1.7	10.7	67.5*
COCCNC(=O)c1cc2cc(Br)cc(Br)c2oc1=O	-0.8	48.2*	5.1	-0.2
CCN(C(=O)CN1C(=O)/C(=C/c2ccccc2F)SC1=S)C1CCS(=O)(=O)C1 (configuration not stated)	0.1	75.3*	4.0	-3.0
COc1cc(NCCCCCCN)c2ncccc2c1OC	1.2	0.1	6.7	51.5*
O=C(CCN1CCOCC1)Nc1cc(C(=O)Nc2ccc(Cl)cc2)ccc1N1CC2CC(C1)c1cccc(=O)n1C2 (configuration not stated)	-2.8	62.3*	4.2	13.7
COc1ccc(NC(=O)N[C@H]2CC[C@@H](CCn3cc(-c4ccccc4)nn3)O[C@H]2CO)cc1	x	x	x	1.6
O=C(Nc1cccc(F)c1)c1ccco1	53.6*	0.8	x	-1.6
C[C@@H]1CN([C@H](C)CO)C(=O)c2cccc(NC(=O)c3cnccn3)c2O[C@H]1CN(C)C	x	x	x	0.4
C/C(=N\NC(=O)c1cc(-c2ccncc2)nc2ccccc12)c1ccc(OC(F)F)cc1	0.0	69.6*	x	-1.7
O=C(O)c1ccc(S(=O)(=O)N2CCCc3ccccc32)cc1	0.2	-6.4	-1.6	3.5
COC(=O)CCC(=O)OC1(C)C(=O)C=C2C=C(C3CC3)N(CCc3ccccn3)C=C2C1=O (configuration not stated)	0.0	0.7	3.3	11.1*
COc1ccccc1CCNS(=O)(=O)c1cn(C)c(=O)n(C)c1=O	-1.3	-0.1	-0.2	-33.7
CCOc1cc(/C=C2\SC(=S)N(N3CCOCC3)C2=O)ccc1O	-2.1	0.5	17.6	-3.3
